Test results taken from ChEMBL document CHEMBL1123566, “Synthesis and cardiac electrophysiological activity of 2- and 3-[(substituted phenyl)alkyl]quinuclidines. Structure-activity relationships” (1987).
Where “and” joins values, the source holds several entries; their conditions need not be identical. Equal values may be shown once.

Tests used:
Canis familiaris [1] = species: Canis familiaris; assay: In vitro electrophysiological evaluation in canine cardiac ventricular muscle reported as maximum % change for functional refractory period (FRP) at 0.1-10 uM concentration range; concentration at which it occurred is 1 uM.; parameters: species or system Canis lupus familiaris, Muscle tissue
In short: (§1)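 Canine right ventricle and papillary muscle strips in oxygenated Tyrode's solution, fitted with stimulating and recording electrodes. The extra-stimulus conduction-interval method was adapted for in vitro use. FRP and CT were read from a conduction-interval curve before and after various compound concentrations, and expressed as percent change from control. Compounds were taken from 10 mM deionized-water stock into Tyrode's. Each strip was used once as its own control.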

Canis familiaris [2] = assay: Heart rate was determined by intraduodenal administration of 10 mg/kg (low dose) of compound in anesthetized dogs. Value was reported for experiment 2; assay type: functional, Canis lupus familiaris
In short: (§2)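 Anesthetized dogs; compound given intraduodenally, generally as two doses, the second a cumulative (high) dose. LV functional refractory period and conduction time measured 15, 30 and 45 min after dosing; heart rate and blood pressure measured during nonpacing intervals. Values are % change from control, given per individual animal. Active if FRP or CT prolonged by ≥12%.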

Canis familiaris [3] = species: Canis familiaris; assay: In vitro electrophysiological evaluation in canine cardiac ventricular muscle reported as maximum % change for functional refractory period (FRP) at 0.1-30 uM concentration range; concentration at which it occurred is 1 uM.; parameters: species or system Canis lupus familiaris, Muscle tissue; in short: as §1
Canis familiaris [4] = species: Canis familiaris; assay: In vitro electrophysiological activity in canine cardiac occurred is 1 uM; assay type: functional, Canis lupus familiaris, Heart
Canis familiaris [5] = assay: Heart rate was determined by intraduodenal administration of 30 mg/kg (high dose) of compound in anesthetized dogs. Value was reported for experiment 1; assay type: functional, Canis lupus familiaris; in short: as §2
Canis familiaris [6] = species: Canis familiaris; assay: In vitro electrophysiological evaluation in canine cardiac Purkinje fibres reported as percent change Vmax at 10 uM at concentration range of 0.1-30 uM; Minimal (<10% decrease or increase in V max).; assay type: functional, organism-based; settings: Canis lupus familiaris, Purkinje fiber
In short: (§3)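 Canine cardiac Purkinje fibres, intracellular microelectrode recording, paced at a basic cycle length of 1 s. APD95 and Vmax read simultaneously. Compound: 10 mM stock in deionized water, diluted into Tyrode's solution, tested over the stated concentration range. Each fibre used once as its own control. Result is % change from control, given at 10 µM or as the maximum with its concentration. M = <10% decrease or an increase in Vmax.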

Canis familiaris [7] = assay: Left ventricular refractory period was determined by intraduodenal administration of 30 mg/kg (high dose) of compound in anesthetized dogs. Value was reported for experiment 2; assay type: functional, Canis lupus familiaris, Cardiac ventricle
In short: (§4)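 Anesthetized dogs received two intraduodenal doses, the second cumulative (low dose/high dose). Left ventricular FRP and CT were measured 15, 30 and 45 min after dosing. Heart rate and mean blood pressure were taken during nonpacing intervals. Values are percent change from control. The vehicle was 5% dextrose in water/tragacanth. Activity was defined as ≥12% prolongation of FRP or CT.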

Canis familiaris [8] = species: Canis familiaris; assay: In vitro electrophysiological evaluation in canine cardiac ventricular muscle reported as % change for conduction time(CT) at 10 uM at 0.1-30 uM concentration range; Minimal (<10% decrease or increase in CT).; assay type: functional, Canis lupus familiaris, Muscle tissue
Canis familiaris [9] = species: Canis familiaris; assay: In vitro electrophysiological evaluation in canine cardiac ventricular muscle reported as maximum % change for conduction time(CT) at 0.1-30 uM concentration range; Minimal (<10% decrease or increase in CT).; assay type: functional, Canis lupus familiaris, Muscle tissue; in short: as §1
Canis familiaris [10] = assay: Mean arterial blood pressure was determined by intraduodenal administration of 10 mg/kg (low dose)of compound in anesthetized dogs. Value was reported for experiment 1; assay type: functional, Canis lupus familiaris
Canis familiaris [11] = assay: Left ventricular refractory period was determined by intraduodenal administration of 30 mg/kg (high dose) of compound in anesthetized dogs. Value was reported for experiment 1; assay type: functional, Canis lupus familiaris, Cardiac ventricle; in short: as §4
Canis familiaris [12] = species: Canis familiaris; assay: In vitro electrophysiological evaluation in canine cardiac Purkinje fibres reported as % change for action potential duration at a concentration of 10 uM; assay type: functional, Canis lupus familiaris, Purkinje fiber; in short: as §3
Canis familiaris [13] = assay: Heart rate was determined by intraduodenal administration of 30 mg/kg (high dose) of compound in anesthetized dogs. Value was reported for experiment 2; assay type: functional, Canis lupus familiaris; in short: as §2
Canis familiaris [14] = species: Canis familiaris; assay: In vitro electrophysiological evaluation in canine cardiac Purkinje fibres reported as % change for action potential duration at 10 uM at 0.1-30 uM concentration range; assay type: functional, Canis lupus familiaris, Purkinje fiber; in short: as §3
Canis familiaris [15] = assay: Conduction time was determined by intraduodenal administration of 10 mg/kg (low dose)of compound in anesthetized dogs. Value was reported for experiment 2; assay type: functional, Canis lupus familiaris; in short: as §2
Canis familiaris [16] = assay: Conduction time was determined by intraduodenal administration of 30 mg/kg (high dose)of compound in anesthetized dogs. Value was reported for experiment 2; assay type: functional, Canis lupus familiaris; in short: as §2
Canis familiaris [17] = species: Canis familiaris; assay: In vitro electrophysiological evaluation in canine cardiac Purkinje fibres reported as percent change Vmax at 10 uM at concentration range of 0.1-30 uM; assay type: functional; settings: Canis lupus familiaris, Purkinje fiber; in short: as §3
Canis familiaris [18] = assay: Left ventricular refractory period was determined by intraduodenal administration of 10 mg/kg (low dose) of compound in anesthetized dogs. Value was reported for experiment 1; assay type: functional, Canis lupus familiaris, Cardiac ventricle; in short: as §4
Canis familiaris [19] = assay: Left ventricular refractory period was determined by intraduodenal administration of 10 mg/kg (low dose) of compound in anesthetized dogs. Value was reported for experiment 2; assay type: functional, Canis lupus familiaris, Cardiac ventricle; in short: as §4
Canis familiaris [20] = species: Canis familiaris; assay: In vitro electrophysiological evaluation in canine cardiac ventricular muscle reported as % change for the functional refractory period (FRP) at 10 uM at concentration range of 0.1-30 uM; parameters: species or system Canis lupus familiaris, Muscle tissue; in short: as §1
Canis familiaris [21] = assay: Mean arterial blood pressure was determined by intraduodenal administration of 10 mg/kg (low dose)of compound in anesthetized dogs. Value was reported for experiment 2; assay type: functional, Canis lupus familiaris
Canis familiaris [22] = species: Canis familiaris; assay: In vitro electrophysiological evaluation in canine cardiac occurred is 30 uM; assay type: functional; settings: Canis lupus familiaris; Heart
Canis familiaris [23] = assay: Heart rate was determined by intraduodenal administration of 10 mg/kg (low dose) of compound in anesthetized dogs. Value was reported for experiment 1; assay type: functional, Canis lupus familiaris; in short: as §2
Canis familiaris [24] = species: Canis familiaris; assay: In vitro electrophysiological evaluation in canine cardiac ventricular muscle reported as % change for conduction time(CT) at 10 uM at 0.1-10 uM concentration range; Minimal (<10% decrease or increase in CT).; assay type: functional, Canis lupus familiaris, Muscle tissue
Canis familiaris [25] = assay: Conduction time was determined by intraduodenal administration of 10 mg/kg (low dose) of compound in anesthetized dogs. Value was reported for experiment 1; assay type: functional, Canis lupus familiaris; in short: as §2
Canis familiaris [26] = species: Canis familiaris; assay: In vitro electrophysiological evaluation in canine cardiac ventricular muscle reported as % change for the functional refractory period (FRP) at 10 uM at concentration range of 0.1-10 uM; parameters: species or system Canis lupus familiaris, Muscle tissue; in short: as §1
Canis familiaris [27] = assay: Mean arterial blood pressure was determined by intraduodenal administration of 30 mg/kg (high dose) of compound in anesthetized dogs. Value was reported for experiment 1; assay type: functional, Canis lupus familiaris
Canis familiaris [28] = species: Canis familiaris; assay: In vitro electrophysiological evaluation in canine cardiac ventricular muscle reported as maximum % change for functional refractory period (FRP) at 0.1-30 uM concentration range; concentration at which it occurred is 30 uM.; parameters: species or system Canis lupus familiaris, Muscle tissue; in short: as §1
Canis familiaris [29] = assay: Conduction time was determined by intraduodenal administration of 30 mg/kg (high dose) of compound in anesthetized dogs. Value was reported for experiment 1; assay type: functional, Canis lupus familiaris; in short: as §2
Canis familiaris [30] = assay: Mean arterial blood pressure was determined by intraduodenal administration of 30 mg/kg (high dose) of compound in anesthetized dogs. Value was reported for experiment 2; assay type: functional, Canis lupus familiaris
Canis familiaris [31] = species: Canis familiaris; assay: In vitro electrophysiological evaluation in canine cardiac ventricular muscle reported as maximum % change for conduction time(CT) at 0.1-10 uM concentration range; Minimal (<10% decrease or increase in CT).; assay type: functional, Canis lupus familiaris, Muscle tissue; in short: as §1

**Q.** For `Cl.O=C(CCC1C(=O)C2CCN1CC2)c1ccc(Cl)cc1` (stereo unspecified), which FRP (Canis familiaris [1]) is on record?
**A.** 22%

**Q.** What about the HR (Canis familiaris [2]) of the same compound?
**A.** -15%

**Q.** What about the FRP (Canis familiaris [3]) of the same compound?
**A.** 15%

**Q.** And the APD95 (Canis familiaris [4])?
**A.** 14% and 12%

**Q.** What about the HR (Canis familiaris [5]) of the same compound?
**A.** -18%

**Q.** What about the Vmax (Canis familiaris [6]) of the same compound?
**A.** < 10%

**Q.** What about the “LV FRP” value (Canis familiaris [7]) of the same compound?
**A.** 6%

**Q.** What about the CT (Canis familiaris [8]) of the same compound?
**A.** <10%

**Q.** What about the CT (Canis familiaris [9]) of the same compound?
**A.** <10%

**Q.** And the Mean blood pressure (Canis familiaris [10])?
**A.** -5%

**Q.** And the “LV FRP” value (Canis familiaris [11])?
**A.** 15%

**Q.** And the APD95 (Canis familiaris [12])?
**A.** 13%

**Q.** And the HR (Canis familiaris [13])?
**A.** -21%

**Q.** And the APD95 (Canis familiaris [14])?
**A.** 5%

**Q.** What about the CT (Canis familiaris [15]) of the same compound?
**A.** 4%

**Q.** What about the CT (Canis familiaris [16]) of the same compound?
**A.** 13%

**Q.** What about the Vmax (Canis familiaris [17]) of the same compound?
**A.** -10%

**Q.** And the “LV FRP” value (Canis familiaris [18])?
**A.** 15%

**Q.** What about the “LV FRP” value (Canis familiaris [19]) of the same compound?
**A.** 12%

**Q.** And the FRP (Canis familiaris [20])?
**A.** 10%

**Q.** What about the Mean blood pressure (Canis familiaris [21]) of the same compound?
**A.** 18%

**Q.** What about the Vmax (Canis familiaris [22]) of the same compound?
**A.** -26% and -18%

**Q.** And the HR (Canis familiaris [23])?
**A.** -13%

**Q.** And the CT (Canis familiaris [24])?
**A.** <10%

**Q.** What about the CT (Canis familiaris [25]) of the same compound?
**A.** 5%

**Q.** What about the FRP (Canis familiaris [26]) of the same compound?
**A.** 17%

**Q.** What about the Mean blood pressure (Canis familiaris [27]) of the same compound?
**A.** 0%

**Q.** And the FRP (Canis familiaris [28])?
**A.** -9%

**Q.** And the CT (Canis familiaris [29])?
**A.** 14%

**Q.** What about the Mean blood pressure (Canis familiaris [30]) of the same compound?
**A.** 23%

**Q.** What about the CT (Canis familiaris [31]) of the same compound?
**A.** <10%
